Test results as given in ChEMBL document CHEMBL1157468, “Design, synthesis, and testing of non-nephrotoxic desazadesferrithiocin polyether analogues” (J Med Chem, 2008).

Columns and labels:
Kidney [1] = experiment: Biodistribution in Sprague-Dawley rat kidney assessed per gram tissue wet weight at 300 umol/kg, sc after 1 hr; type: ADME, organism-based; details: in vivo
Kidney [2] = experiment: Biodistribution in Sprague-Dawley rat kidney assessed per gram tissue wet weight at 300 umol/kg, sc after 4 hrs; type: ADME, organism-based; details: in vivo
Rattus norvegicus [3] = experiment: Nephrotoxicity in Sprague-Dawley rat assessed as heavy vacuolized renal tubules at […] for 7 days by renal perfusion studies; type: toxicity, organism-based; details: in vivo, 168 h, in the assay text read “237 umol/kg” for “273 umol/kg”
How it was run: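 Male Sprague–Dawley rats (200–250 g), fasted overnight, got 237 µmol/kg/dose po twice daily (474 µmol/kg/day) for 7 days and were fed about 3 h post-drug. Untreated age-matched rats were controls. One day post-drug, under pentobarbital, kidneys were perfusion-fixed with glutaraldehyde in Tyrode's buffer and embedded in TAAB. 500 nm sections were stained with toluidine blue and examined by light microscopy at 400×.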

Plasma [4] = experiment: Biodistribution in Sprague-Dawley rat plasma at 300 umol/kg, po after 2 hrs; type: ADME, organism-based; details: in vivo
How it was run: (§1)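 Male Sprague–Dawley rats (250–350 g) got one 300 µmol/kg dose, po or sc. Vehicle was water or the monosodium salt (free acid plus 1 equiv NaOH). Three rats per time point were euthanized by CO2 at 1, 2 or 4 h. Plasma came from citrated cardiac blood; liver, kidney, heart and pancreas were removed. Drug levels were measured by HPLC with UV detection at 310 nm against linear calibration curves (detection limit 0.25 µM).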

Rattus norvegicus [5] = experiment: Toxicity in iron-overloaded Sprague-Dawley rat assessed as survival at 300 umol/kg/day, po after 28 days by non-renal perfusion protocol; type: organism-based; details: in vivo, 672 h
How it was run: (§2)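 Male Sprague–Dawley rats were iron-loaded with ip iron dextran, 105 mg/kg/dose × 4 over two weeks, then given two weeks to equilibrate (about 350 mg Fe/kg). They received oral gavage once daily for 28 days in the afternoon, unfasted, six per group, with age-matched controls. Euthanasia was 24 h after the last dose. Survival was recorded, and kidney and bone marrow were sent for histopathology.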

Kidney [6] = experiment: Biodistribution in Sprague-Dawley rat kidney assessed per gram tissue wet weight at 300 umol/kg, po after 4 hrs; type: ADME, organism-based; details: in vivo; how it was run: as §1
Heart [7] = experiment: Biodistribution in Sprague-Dawley rat heart assessed per gram tissue wet weight at 300 umol/kg, po after 1 hr; type: ADME, organism-based; details: in vivo; how it was run: as §1
Sapajus apella [8] = experiment: Iron-clearing efficiency in iron-overloaded Cebus apella at 150 umol/kg, sc after 2 days relative to control; type: functional
How it was run: (§3)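 Monkeys (Cebus apella, 3.5–4 kg) were iron-loaded to about 500 mg Fe/kg with iv iron dextran and rested at least 60 days. They then got one 150 µmol/kg dose, po or sc. Feces and urine were collected every 24 h from 4 days before to 5 days after dosing, and iron was measured by flame atomic absorption. Efficiency was the 2-day post-drug iron minus the 4-day pre-drug baseline, divided by theoretical output (2:1 ligand:iron); mean ± SEM.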

Pancreas [9] = experiment: Biodistribution in Sprague-Dawley rat pancreas assessed per gram tissue wet weight at 300 umol/kg, sc after 1 hr; type: ADME, organism-based; details: in vivo
Rattus norvegicus [10] = experiment: Toxicity in non-iron-overloaded Sprague-Dawley rat assessed as survival at 75 umol/kg/day, po after 28 days by non-renal perfusion protocol; type: organism-based; details: in vivo, 672 h
How it was run: (§4)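 Male Sprague–Dawley rats with normal iron stores, unfasted, received oral gavage once daily in the afternoon for 28 days, six per group, with age-matched untreated controls. Euthanasia was 24 h after the last dose. Survival was recorded over the dosing period, and kidney and bone marrow were examined histopathologically.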

Liver [11] = experiment: Biodistribution in Sprague-Dawley rat liver assessed per gram tissue wet weight at 300 umol/kg, po after 4 hrs; type: ADME, organism-based; details: in vivo; how it was run: as §1
Rattus norvegicus [12] = experiment: Toxicity in iron-overloaded Sprague-Dawley rat assessed as survival at 150 umol/kg/day, po after 28 days by non-renal perfusion protocol; type: organism-based; details: in vivo, 672 h; how it was run: as §2
Plasma [13] = experiment: Biodistribution in Sprague-Dawley rat plasma at 300 umol/kg, sc after 1 hr; type: ADME, organism-based; details: in vivo
Heart [14] = experiment: Biodistribution in Sprague-Dawley rat heart assessed per gram tissue wet weight at 300 umol/kg, po after 2 hrs; type: ADME, organism-based; details: in vivo; how it was run: as §1
Pancreas [15] = experiment: Biodistribution in Sprague-Dawley rat pancreas assessed per gram tissue wet weight at 300 umol/kg, po after 4 hrs; type: ADME, organism-based; details: in vivo; how it was run: as §1
Heart [16] = experiment: Biodistribution in Sprague-Dawley rat heart assessed per gram tissue wet weight at 300 umol/kg, sc after 4 hrs; type: ADME, organism-based; details: in vivo
Liver [17] = experiment: Biodistribution in Sprague-Dawley rat liver assessed per gram tissue wet weight at 300 umol/kg, sc after 2 hrs; type: ADME, organism-based; details: in vivo
Kidney [18] = experiment: Biodistribution in Sprague-Dawley rat kidney assessed per gram tissue wet weight at 300 umol/kg, sc after 2 hrs; type: ADME, organism-based; details: in vivo
Pancreas [19] = experiment: Biodistribution in Sprague-Dawley rat pancreas assessed per gram tissue wet weight at 300 umol/kg, po after 1 hr; type: ADME, organism-based; details: in vivo; how it was run: as §1
Rattus norvegicus [20] = experiment: Iron-clearing efficiency in non-iron-overloaded Sprague-Dawley rat bile assessed as iron excretion at 150 umol/kg, po; type: functional
How it was run: (§5)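 Male Sprague–Dawley rats (400–450 g), not iron-loaded and bile duct-cannulated, got one dose of 50, 150 or 300 µmol/kg po, or 300 µmol/kg sc. Vehicle was water or the monosodium salt. Bile was collected every 3 h for 24 h and urine at 24 h. Iron was measured by atomic absorption. Efficiency was treated minus control iron excretion, divided by theoretical output (2:1 ligand:iron), as a percent; mean ± SEM.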

Pancreas [21] = experiment: Biodistribution in Sprague-Dawley rat pancreas assessed per gram tissue wet weight at 300 umol/kg, sc after 4 hrs; type: ADME, organism-based; details: in vivo
Rattus norvegicus [22] = experiment: Toxicity in non-iron-overloaded Sprague-Dawley rat assessed as survival at 150 umol/kg/day, po after 28 days by non-renal perfusion protocol; type: organism-based; details: in vivo, 672 h; how it was run: as §4
Kidney [23] = experiment: Biodistribution in Sprague-Dawley rat kidney assessed per gram tissue wet weight at 300 umol/kg, po after 2 hrs; type: ADME, organism-based; details: in vivo; how it was run: as §1
Pancreas [24] = experiment: Biodistribution in Sprague-Dawley rat pancreas assessed per gram tissue wet weight at 300 umol/kg, sc after 2 hrs; type: ADME, organism-based; details: in vivo
Rattus norvegicus [25] = experiment: Iron-clearing efficiency in non-iron-overloaded Sprague-Dawley rat at 300 umol/kg, sc after 24 hrs relative to control; type: functional; how it was run: as §5
Pancreas [26] = experiment: Biodistribution in Sprague-Dawley rat pancreas assessed per gram tissue wet weight at 300 umol/kg, po after 2 hrs; type: ADME, organism-based; details: in vivo; how it was run: as §1
Liver [27] = experiment: Biodistribution in Sprague-Dawley rat liver assessed per gram tissue wet weight at 300 umol/kg, sc after 1 hr; type: ADME, organism-based; details: in vivo
Liver [28] = experiment: Biodistribution in Sprague-Dawley rat liver assessed per gram tissue wet weight at 300 umol/kg, po after 1 hr; type: ADME, organism-based; details: in vivo; how it was run: as §1
Sapajus apella [29] = experiment: Iron-clearing efficiency in iron-overloaded Cebus apella at 150 umol/kg, po after 2 days relative to control; type: functional; how it was run: as §3
Rattus norvegicus [30] = experiment: Iron-clearing efficiency in non-iron-overloaded Sprague-Dawley rat at 50 umol/kg, po after 24 hrs relative to control; type: functional; how it was run: as §5
Plasma [31] = experiment: Biodistribution in Sprague-Dawley rat plasma at 300 umol/kg, sc after 4 hrs; type: ADME, organism-based; details: in vivo
Liver [32] = experiment: Biodistribution in Sprague-Dawley rat liver assessed per gram tissue wet weight at 300 umol/kg, po after 2 hrs; type: ADME, organism-based; details: in vivo; how it was run: as §1
Rattus norvegicus [33] = experiment: Toxicity in iron-overloaded Sprague-Dawley rat assessed as survival at 75 umol/kg/day, po after 28 days by non-renal perfusion protocol; type: organism-based; details: in vivo, 672 h; how it was run: as §2
Rattus norvegicus [34] = experiment: Iron-clearing efficiency in non-iron-overloaded Sprague-Dawley rat bile assessed as iron excretion at 300 umol/kg, po; type: functional; how it was run: as §5
Rattus norvegicus [35] = experiment: Iron-clearing efficiency in non-iron-overloaded Sprague-Dawley rat at 150 umol/kg, po after 24 hrs relative to control; type: functional; how it was run: as §5
Plasma [36] = experiment: Biodistribution in Sprague-Dawley rat plasma at 300 umol/kg, po after 1 hr; type: ADME, organism-based; details: in vivo; how it was run: as §1
Heart [37] = experiment: Biodistribution in Sprague-Dawley rat heart assessed per gram tissue wet weight at 300 umol/kg, sc after 1 hr; type: ADME, organism-based; details: in vivo
Liver [38] = experiment: Biodistribution in Sprague-Dawley rat liver assessed per gram tissue wet weight at 300 umol/kg, sc after 4 hrs; type: ADME, organism-based; details: in vivo
Plasma [39] = experiment: Biodistribution in Sprague-Dawley rat plasma at 300 umol/kg, po after 4 hrs; type: ADME, organism-based; details: in vivo; how it was run: as §1
Plasma [40] = experiment: Biodistribution in Sprague-Dawley rat plasma at 300 umol/kg, sc after 2 hrs; type: ADME, organism-based; details: in vivo
Rattus norvegicus [41] = experiment: Toxicity in non-iron-overloaded Sprague-Dawley rat assessed as survival at 300 umol/kg/day, po after 28 days by non-renal perfusion protocol; type: organism-based; details: in vivo, 672 h; how it was run: as §4
Heart [42] = experiment: Biodistribution in Sprague-Dawley rat heart assessed per gram tissue wet weight at 300 umol/kg, sc after 2 hrs; type: ADME, organism-based; details: in vivo
Kidney [43] = experiment: Biodistribution in Sprague-Dawley rat kidney assessed per gram tissue wet weight at 300 umol/kg, po after 1 hr; type: ADME, organism-based; details: in vivo; how it was run: as §1
Rattus norvegicus [44] = experiment: Iron-clearing efficiency in non-iron-overloaded Sprague-Dawley rat bile assessed as iron excretion at 50 umol/kg, po; type: functional; how it was run: as §5

`COCCOCCOCCOc1cccc(C2=N[C@@](C)(C(=O)O)CS2)c1O` [DEFERITAZOLE] was tested, and the Drug uptake (Kidney [1]) was 259 nmol/g, the Drug uptake (Kidney [2]) was 90 nmol/g and the Activity (Rattus norvegicus [3]) was “Non-toxic”. For the same molecule, the Drug uptake (Plasma [4]) was 9 nmol/g, the Activity (Rattus norvegicus [5]) was “Non-toxic” and the Drug uptake (Kidney [6]) was 15 nmol/g. It also gave a Drug uptake (Heart [7]) of 9 nmol/g, an Activity (Sapajus apella [8]) of 21.5% and a Drug uptake (Pancreas [9]) of 22 nmol/g. The Activity (Rattus norvegicus [10]) was “Non-toxic”, the Drug uptake (Liver [11]) was 87 nmol/g and the Activity (Rattus norvegicus [12]) was “Non-toxic”. For the same molecule, the Drug uptake (Plasma [13]) was 46 nmol/g, the Drug uptake (Heart [14]) was 4 nmol/g and the Drug uptake (Pancreas [15]) was 6 nmol/g. For the same molecule, the Drug uptake (Heart [16]) was 6 nmol/g, the Drug uptake (Liver [17]) was 193 nmol/g and the Drug uptake (Kidney [18]) was 145 nmol/g. It also gave a Drug uptake (Pancreas [19]) of 9 nmol/g, an Activity (Rattus norvegicus [20]) of over 95% and a Drug uptake (Pancreas [21]) of 12 nmol/g. The Activity (Rattus norvegicus [22]) was “Non-toxic”, the Drug uptake (Kidney [23]) was 48 nmol/g and the Drug uptake (Pancreas [24]) was 30 nmol/g. It also gave an Activity (Rattus norvegicus [25]) of 13.4%, a Drug uptake (Pancreas [26]) of 24 nmol/g and a Drug uptake (Liver [27]) of 318 nmol/g. For the same molecule, the Drug uptake (Liver [28]) was 234 nmol/g, the Activity (Sapajus apella [29]) was 23% and the Activity (Rattus norvegicus [30]) was 20.7%. The Drug uptake (Plasma [31]) was 13 nmol/g, the Drug uptake (Liver [32]) was 151 nmol/g and the Activity (Rattus norvegicus [33]) was “Non-toxic”. It also gave an Activity (Rattus norvegicus [34]) of over 95%, an Activity (Rattus norvegicus [35]) of 18.7% and a Drug uptake (Plasma [36]) of 26 nmol/g. The Drug uptake (Heart [37]) was 16 nmol/g, the Drug uptake (Liver [38]) was 168 nmol/g and the Drug uptake (Plasma [39]) was 2 nmol/g. The Drug uptake (Plasma [40]) was 24 nmol/g, the Activity (Rattus norvegicus [41]) was “Non-toxic” and the Drug uptake (Heart [42]) was 8 nmol/g. It also gave a Drug uptake (Kidney [43]) of 150 nmol/g and an Activity (Rattus norvegicus [44]) of over 95%.
